Calls of active or inactive are those of the source. No cut-off for these calls is given here.
Key:
ZR-75-1 [1] = assay: Inhibition of endoplasmic reticulum Ca2+ pump inhibitor thapsigargin-induced intracellular Ca2+ increase in human ZR-75-1 cells at 40 uM pretreated with compound followed by thapsigargin induction in presence of Ca2+ free medium; format: functional, cell-based
Method in brief: (§1)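 ZR-75-1 cells loaded with 2 μM fura-2-AM for 30 min at 25 °C, then suspended in Ca2+-free medium (pH 7.4; 0.3 mM EGTA, 3 mM MgCl2). Stirred cuvette at 25 °C. Thapsigargin (1 μM) or BHQ (50 μM) given before or after 40 μM compound. Excitation 340/380 nm, emission 510 nm, read at 1 s intervals. [Ca2+]i calibrated with Triton X-100/CaCl2 then EGTA.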

ZR-75-1 [2] = assay: Cytotoxicity against human ZR-75-1 cells assessed as induction cell death at 20 to 50 uM after 24 hrs by WST-1 assay in presence of Ca2+ containing medium with Ca2+ chelator BAPTA-AM; format: functional, cell-based
Method in brief: (§2)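 WST-1 assay on ZR-75-1 cells seeded at 10000 cells/well, exposed to 0–50 μM compound for 24 h. Where used, 5 μM BAPTA-AM was given for 1 h beforehand, then cells were washed with Ca2+-containing medium. WST-1 incubation 30 min, A450 read. Viability expressed as % of compound-free control. Six wells per treatment, three separate experiments.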

ZR-75-1 [3] = assay: Induction of apoptosis in human ZR-75-1 cells assessed as early apoptotic cells at 40 uM after 24 hrs by annexin V-FITC/propidium iodide staining-based flow cytometric analysis (reference value: 6.84%); format: functional
Method in brief: (§3)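 ZR-75-1 cells exposed to 20–40 μM compound for 24 h, with 5 μM BAPTA-AM or NAC added first where indicated. Cells stained with Alexa Fluor 488 annexin V/PI for 15 min, at least 20000 cells analysed by flow cytometry (488 nm excitation, 530/575 nm filters). Early = annexin V+/PI−, late = annexin V+/PI+. Three independent biological replicates.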

ZR-75-1 [4] = assay: Cytotoxicity against human ZR-75-1 cells assessed as decrease in cell viability after 24 hrs by WST-1 assay; format: functional, cell-based; method in brief: as §2
ZR-75-1 [5] = assay: Induction of apoptosis in human ZR-75-1 cells assessed as late apoptotic cells at 30 uM after 24 hrs by annexin V-FITC/propidium iodide staining-based flow cytometric analysis (reference value: 2.53%); format: functional; method in brief: as §3
ZR-75-1 [6] = assay: Induction of Ca2+ influx in human ZR-75-1 cells at 40 uM by measuring Mn2+ quenching of fura-2-AM for 200 secs by spectrofluorophotometric analysis in presence of Ca2+ containing medium; format: functional, cell-based
Method in brief: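 Mn2+ quench assay: 50 μM MnCl2 added to fura-2-loaded ZR-75-1 cells in Ca2+-containing medium 1 min before recording. Excitation 360 nm (Ca2+-insensitive), emission 510 nm, 1 s intervals, 25 °C. Compound (40 μM) added during the trace, recorded up to 200 s. Arbitrary units, three experiments.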

ZR-75-1 [7] = assay: Increase in intracellular Ca2+ level in human ZR-75-1 cells at 40 uM measured every 150 secs by fura-2-AM dye-based spectrofluorophotometric analysis in presence of Ca2+ free medium with PKC inhibitor GF109203X; format: functional, cell-based
Method in brief: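 In Ca2+-free medium, GF109203X (2 μM) was added 1 min before 40 μM compound to fura-2-loaded ZR-75-1 cells in a 25 °C cuvette. Response = net area under curve as % of compound alone. Three experiments.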

[8] = Cytotoxicity against human ZR-75-1 cells assessed as cell viability at 50 uM measured 20 mins post intracellular Ca2+ level detection by trypan blue exclusion assay relative to control; format: cell-based; settings: read-out: Activity
Method in brief: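 Fura-2-loaded ZR-75-1 cells were held in the fluorescence cuvette with 50 μM compound. Viability was scored by trypan blue exclusion after 20 min of fluorescence recording.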

ZR-75-1 [9] = assay: Induction of apoptosis in human ZR-75-1 cells assessed as activation of caspase-3 at 20 to 40 uM preincubated for 24 hrs followed by antioxidant N-Acetylcysteine addition by Western immunoblot analysis; format: functional, cell-based
Method in brief: (§4)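 Confluent ZR-75-1 cells (3 × 10^6/dish) treated with 20, 30 or 40 μM compound for 24 h. Where used, 5 μM BAPTA-AM or 5 μM NAC was added before the compound. About 50 μg lysate protein run on 10% SDS-PAGE, transferred to PVDF, probed for cleaved caspase-9/-3 and β-actin, chemiluminescence. Densitometry normalized to β-actin. Three experiments.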

ZR-75-1 [10] = assay: Change in endoplasmic reticulum Ca2+ pump inhibitor thapsigargin-induced intracellular Ca2+ increase in human ZR-75-1 cells at 40 uM pretreated with thapsigargin followed by compound addition in presence of Ca2+ free medium; format: functional, cell-based; method in brief: as §1
ZR-75-1 [11] = assay: Increase in intracellular Ca2+ level in human ZR-75-1 cells at 40 uM treated for 25 secs by fura-2-AM dye-based spectrofluorophotometric analysis in presence of Ca2+-free medium (reference value: 50 +/- 2 nM); format: functional
Method in brief: (§5)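 Fura-2-loaded ZR-75-1 cells (0.5 million per 1 mL, stirred, 25 °C) in Ca2+-containing or Ca2+-free medium. Compound added at 25 s. 340/380 nm excitation, 510 nm emission at 1 s intervals, calibrated to nM. Concentration-response from baseline-subtracted area under curve (25–250 s) as % of 50 μM response in Ca2+ medium. EC50 from Hill fit. Three experiments.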

ZR-75-1 [12] = assay: Induction of reactive oxygen species production in human ZR-75-1 cells at 20 uM after 24 hrs by DCFH-DA probe-based flow cytometric analysis (reference value: 3.623%); format: functional
Method in brief: (§6)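 ZR-75-1 cells treated with 20–40 μM compound for 24 h, with 5 μM BAPTA-AM added first where indicated. Cells suspended at 1 × 10^6/mL, loaded with 10 μM DCFH-DA for 30 min at 37 °C. DCF read by flow cytometry (488 nm excitation, 530/30 nm filter, 10000 cells). % H2O2-positive (M1) after subtracting the baseline without probe. Three experiments.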

ZR-75-1 [13] = assay: Induction of apoptosis in human ZR-75-1 cells assessed as late apoptotic cells at 20 uM after 24 hrs by annexin V-FITC/propidium iodide staining-based flow cytometric analysis (reference value: 2.53%); format: functional; method in brief: as §3
ZR-75-1 [14] = assay: Induction of apoptosis in human ZR-75-1 cells assessed as increase in cleaved caspase-3 level at 20 to 40 uM after 24 hrs by Western immunoblot analysis; format: functional, cell-based; method in brief: as §4
ZR-75-1 [15] = assay: Induction of apoptosis in human ZR-75-1 cells at 20 to 50 uM preincubated for 24 hrs followed by antioxidant N-Acetylcysteine and Ca2+ chelator BAPTA-AM addition by annexin V-FITC/propidium iodide staining-based flow cytometric analysis; format: functional, cell-based
ZR-75-1 [16] = assay: Increase in intracellular Ca2+ level in human ZR-75-1 cells at 50 uM treated for 25 secs by fura-2-AM dye-based spectrofluorophotometric analysis in presence of Ca2+ containing medium (reference value: 50 +/- 3 nM); format: functional; settings: in the assay text read “40 uM treated” for “50 uM treated”; method in brief: as §5
ZR-75-1 [17] = assay: Induction of reactive oxygen species production in human ZR-75-1 cells at 30 uM after 24 hrs by DCFH-DA probe-based flow cytometric analysis (reference value: 3.623%); format: functional; method in brief: as §6
ZR-75-1 [18] = assay: Inhibition of endoplasmic reticulum Ca2+ pump inhibitor BHQ-induced intracellular Ca2+ increase in human ZR-75-1 cells at 40 uM pretreated with compound followed by BHQ induction in presence of Ca2+ free medium; format: functional, cell-based; method in brief: as §1
ZR-75-1 [19] = assay: Induction of reactive oxygen species production in human ZR-75-1 cells after 24 hrs by DCFH-DA probe-based flow cytometric analysis; format: functional, cell-based; method in brief: as §6
ZR-75-1 [20] = assay: Increase in intracellular Ca2+ level in human ZR-75-1 cells at 40 uM treated for 60 secs post PLC inhibitor U73122 addition by fura-2-AM dye-based spectrofluorophotometric analysis in presence of Ca2+ free medium; format: functional, cell-based
Method in brief: (§7)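 Performed in Ca2+-free medium with fura-2-loaded ZR-75-1 cells. Response expressed relative to 40 μM compound alone (100%). Three experiments.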

ZR-75-1 [21] = assay: Increase in intracellular Ca2+ level in human ZR-75-1 cells at 40 uM treated for 90 secs post PLC inhibitor U73122 and ATP addition by fura-2-AM dye-based spectrofluorophotometric analysis in presence of Ca2+ free medium; format: functional, cell-based; method in brief: as §7

Q: What does the source list for `O=c1cc(-c2ccccc2)oc2cc(O)c(O)c(O)c12` [BAICALEIN]?
A: inhibition (ZR-75-1 [1]): Active; Activity (ZR-75-1 [2]): inactive; Activity (ZR-75-1 [3]): 55.96%; Activity (ZR-75-1 [4]): Dose-dependent effect; Activity (ZR-75-1 [5]): 1.96%; Activity (ZR-75-1 [6]): Active; Activity (ZR-75-1 [7]): inactive; viability at 20 min, 50 µM [8]: 95%; Activity (ZR-75-1 [9]): inactive; Activity (ZR-75-1 [10]): inactive; Activity (ZR-75-1 [11]): 103 nM; Activity (ZR-75-1 [12]): 22.707%; Activity (ZR-75-1 [13]): 2.36%; Activity (ZR-75-1 [14]): Active; Activity (ZR-75-1 [15]): inactive; Activity (ZR-75-1 [16]): 220 nM; Activity (ZR-75-1 [17]): 32.663%; inhibition (ZR-75-1 [18]): Active; Activity (ZR-75-1 [19]): Dose-dependent effect; Activity (ZR-75-1 [20]): inactive; Activity (ZR-75-1 [21]): inactive

Reference: ChEMBL document CHEMBL3596101, “The Mechanism of Ca(2+) Movement in the Involvement of Baicalein-Induced Cytotoxicity in ZR-75-1 Human Breast Cancer Cells” (J Nat Prod, 2015)
